Experimental data as given in ChEMBL document CHEMBL1139486, “Novel benzopyridothiadiazepines as potential active antitumor agents” (J Med Chem, 2005).

system: L1210; experiment: Antiproliferative activity against mouse L1210 cells after 48 hrs relative control; assay type: functional, cell-based; settings: L1210, 48 h
Procedure, shortened: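 L1210 cells grown in RPMI 1640 with 10% fetal calf serum, 2 mM L-glutamine, penicillin/streptomycin and 10 mM HEPES (pH 7.4). Cells were exposed 48 h to graded drug concentrations, then MTT was added for 4 h at 37 °C. Formazan was dissolved in DMSO and OD read at 540 nm. IC50 came from linear regression on the linear part of the dose-response curve, in triplicate.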

SMILES	IC50 [µM]
COc1ccc(CCCN2C=CC=C3C2=Nc2cc(Cl)ccc2S(=O)(=O)N3C)cc1	> 10
COc1ccc(CN2C=CC=C3C2=Nc2cc(Cl)ccc2S(=O)(=O)N3C)cc1	1.5
COc1ccc(CN2C=CC=C3C2=Nc2cc(Cl)ccc2N(C)S3(=O)=O)cc1	5.4
COc1ccc(CN2C=CC=C3C2=Nc2cc(OC)ccc2N(C)S3(=O)=O)cc1	> 10
COc1ccc(CCN2c3cc(Cl)ccc3S(=O)(=O)N(C)c3cccnc32)cc1	> 10
COc1ccc(CCN2c3ccccc3N(C)S(=O)(=O)c3cccnc32)cc1	> 10
COc1ccc(CCCN2C=CC=C3C2=Nc2ccccc2S(=O)(=O)N3C)cc1	> 10
COc1ccc(CN2c3cc(Cl)ccc3N(C)S(=O)(=O)c3cccnc32)cc1	8.7
COc1ccc(CCN2C=CC=C3C2=Nc2cc(OC)ccc2N(C)S3(=O)=O)cc1	1.5
COc1ccc(CN2C=CC=C3C2=Nc2ccc(Cl)cc2S(=O)(=O)N3C)cc1	> 10
COc1ccc(CCCN2C=CC=C3C2=Nc2cc(OC)ccc2S(=O)(=O)N3C)cc1	> 50
COc1ccc(CN2c3cc(OC)ccc3N(C)S(=O)(=O)c3cccnc32)cc1	8.3
COc1ccc(CN2C=CC=C3C2=Nc2ccccc2N(C)S3(=O)=O)cc1	> 10
COc1ccc(CN2C=CC=C3C2=Nc2cc(OC)ccc2S(=O)(=O)N3C)cc1	> 50
COc1ccc(CCN2C=CC=C3C2=Nc2cc(C(F)(F)F)ccc2S(=O)(=O)N3C)cc1	> 10
CN(C)CCOc1ccc(CCN2C=CC=C3C2=Nc2ccccc2S(=O)(=O)N3C)cc1	> 10
COc1ccc(CN2c3ccccc3S(=O)(=O)N(C)c3cccnc32)cc1	> 10
COc1cc(CN2c3ccccc3S(=O)(=O)N(C)c3cccnc32)cc(OC)c1OC	> 10
CN1C2=CC=CN(CCc3ccc(O)cc3)C2=Nc2ccccc2S1(=O)=O	> 10
COc1ccc(CN2c3ccccc3N(Cc3ccc(OC)cc3)S(=O)(=O)c3cccnc32)cc1	> 100
COc1ccc(CN2c3cc(C)ccc3S(=O)(=O)N(C)c3cccnc32)cc1	> 10
COc1ccc(CCCN2C=CC=C3C2=Nc2cc(C)ccc2S(=O)(=O)N3C)cc1	> 10
COc1ccc(CCN2c3cc(C)ccc3N(C)S(=O)(=O)c3cccnc32)cc1	> 10
COc1ccc(CCCN2C=CC=C3C2=Nc2ccccc2N(C)S3(=O)=O)cc1	8.3
COc1cc(CN2C=CC=C3C2=Nc2ccccc2S(=O)(=O)N3C)cc(OC)c1OC	> 10
COc1ccc(CN2C=CC=C3C2=Nc2cc(C)ccc2S(=O)(=O)N3C)cc1	9
COc1ccc(CCN2c3ccc(Cl)cc3N(C)S(=O)(=O)c3cccnc32)cc1	> 10
COc1ccc(CN2C=CC=C3C2=Nc2cc(C)ccc2N(C)S3(=O)=O)cc1	9.2
COc1ccc(CN2C=CC=C3C2=Nc2ccc(Cl)cc2N(C)S3(=O)=O)cc1	4.1

system: L1210; experiment: Cell cycle perturbations in mouse L1210 cells assessed as accumulation in G2+M phase after 21 hrs at 5 uM relative to control; assay type: functional; settings: not given
Procedure, shortened: (§1)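 L1210 cells in RPMI 1640 with 10% fetal calf serum, 2 mM L-glutamine, antibiotics and 10 mM HEPES (pH 7.4) were exposed for 21 h (two doubling times). They were fixed in 70% ethanol and stained 30 min at 20 °C in D-PBS with […] RNAse and […] propidium iodide. 10⁴ cells per sample were analysed by flow cytometry for % G1, S, G2+M and 8N.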

SMILES	Activity [%]
COc1ccc(CCN2C=CC=C3C2=Nc2cc(OC)ccc2N(C)S3(=O)=O)cc1	17

system: L1210; experiment: Cell cycle perturbations in mouse L1210 cells assessed as accumulation in S phase after 21 hrs at 5 uM relative to control; assay type: functional; settings: not given; procedure, shortened: as §1

SMILES	Activity [%]
COc1ccc(CCN2C=CC=C3C2=Nc2cc(OC)ccc2N(C)S3(=O)=O)cc1	7

system: L1210; experiment: Cell cycle perturbations in mouse L1210 cells assessed as accumulation in G1 phase after 21 hrs at 5 uM relative to control; assay type: functional; settings: not given; procedure, shortened: as §1

SMILES	Activity [%]
COc1ccc(CCN2C=CC=C3C2=Nc2cc(OC)ccc2N(C)S3(=O)=O)cc1	5

system: L1210; experiment: Cell cycle perturbations in mouse L1210 cells assessed as accumulation in 8N phase after 21 hrs at 5 uM relative to control; assay type: functional; settings: not given; procedure, shortened: as §1

SMILES	Activity [%]
COc1ccc(CCN2C=CC=C3C2=Nc2cc(OC)ccc2N(C)S3(=O)=O)cc1	71
